Tests used:
Gamma-secretase [1] = experiment: Inhibition of human gamma secretase assessed as amyloid-beta40 peptide production […] by ELISA; type: cell-based; settings: hek293
Method in brief: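 Cell-free assay. Membrane fractions from HEK293 cells carrying γ-secretase activity are incubated with a recombinant APP C-terminal fragment as substrate. The Aβ40 peptide produced is quantified by ELISA, and IC50 is derived from it.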

Gamma-secretase [2] = experiment: Inhibition of human gamma secretase in HEK293 cells by reporter gene assay; type: cell-based
Method in brief: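 Cellular reporter assay in HEK293 cells. The γ-secretase substrate is a Notch 1 construct fused to a Gal4/VP16 transcription factor, which drives a firefly luciferase reporter gene. IC50 is taken from inhibition of the luciferase signal.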

[3] = Maximal achievable bioavailability in rat liver microsomes; type: ADME, Microsome; settings: read-out: Max Achievable Bioavailability
[4] = Maximal achievable bioavailability in human liver microsomes; type: ADME, Microsome; settings: read-out: Max Achievable Bioavailability
Method in brief: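 Maximal achievable bioavailability is estimated from compound incubations with liver microsomes of the stated species.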

[5] = Solubility of compound; type: physicochemical
[6] = Ratio of drug level in brain to plasma in mouse; type: ADME
[7] = Oral bioavailability in mouse at 7.8 mg/kg, po; type: ADME, organism-based; settings: in vivo
Method in brief: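 Oral bioavailability (F) in mice after a 7.8 mg/kg oral dose.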

[8] = Clearance in mouse; type: ADME, organism-based; settings: in vivo
Mus musculus = experiment: Increase of CTF-APP ratio in po dosed transgenic mouse AD model after 2 days; type: functional

Row | Compound | IC50 (Gamma-secretase [1]) | IC50 (Gamma-secretase [2]) | Fh [3] | Fh [4] | other results
1 | CC(C(=O)NC1CCc2ccccc21)C(=O)NC1C(=O)N(C)c2ccccc2-c2ccccc21 (centres undefined) | 12000 nM | 14000 nM |  |  | 
2 | CC(C(=O)NC1C(=O)N(C)c2ccccc2-c2ccccc21)C(=O)NC(C)(C)c1ccccc1 (centres undefined) | > 20000 nM | > 20000 nM | 9% | 14% | 
3 | C[C@H](C(=O)NCc1cc(F)cc(F)c1)C(=O)N[C@@H]1C(=O)N(C)c2ccccc2-c2ccccc21 | 8.7 nM | 7.1 nM |  |  | 
4 | CC(C(=O)NCCC(F)(F)F)C(=O)NC1C(=O)N(C)c2ccccc2-c2ccccc21 (centres undefined) | 37 nM | 24 nM |  |  | 
5 | C[C@H](OC(=O)Nc1ccccc1)C(=O)NC1C(=O)N(C)c2ccccc2-c2ccccc21 (some centres undefined) | 2700 nM | 1500 nM |  |  | 
6 | CC(C(=O)NC(C)c1ccccc1)C(=O)NC1C(=O)N(C)c2ccccc2-c2ccccc21 (centres undefined) | 5700 nM | 6300 nM |  |  | 
7 | CC(C(=O)NCc1cc(F)cc(F)c1)C(=O)NC1C(=O)N(C)c2ccccc2-c2ccccc21 (centres undefined) | 22 nM | 10 nM | 9% | 10% | 
8 | CC(C(=O)NCC(F)(F)C(F)(F)F)C(=O)N[C@@H]1C(=O)N(C)c2ccccc2-c2ccccc21 (mixture of isomers) | 3 nM | 1.7 nM | 38% | 55% | Solubility [5]: 28 mg/mL; Kp [6]: 0.5; bioavailability [7]: 21%; clearance [8]: 53 mL/min/kg; MED (Mus musculus): 3 mg/kg
9 | C[C@@H](C(=O)NCc1cc(F)cc(F)c1)C(=O)N[C@@H]1C(=O)N(C)c2ccccc2-c2ccccc21 | 2 nM | 1.6 nM |  |  | 
10 | CC(C(=O)NCC(F)(F)F)C(=O)NC1C(=O)N(C)c2ccccc2-c2ccccc21 (centres undefined) | 20 nM | 42 nM | 37% | 55% | 
11 | CC(OC(=O)NCC(F)(F)C(F)(F)F)C(=O)N[C@@H]1C(=O)N(C)c2ccccc2-c2ccccc21 (some centres undefined) |  | 2 nM |  |  | 
12 | C[C@H](OC(=O)NCC(F)(F)C(F)(F)F)C(=O)N[C@@H]1C(=O)N(C)c2ccccc2-c2ccccc21 | 8.6 nM | 1.7 nM | 70% | 72% | Kp [6]: 0.5; bioavailability [7]: 23%; clearance [8]: 32 mL/min/kg; MED (Mus musculus): 3 mg/kg
13 | CC(C(=O)NCc1cc(F)cc(F)c1)C(=O)N[C@@H]1C(=O)N(C)c2ccccc2-c2ccccc21 (mixture of isomers) | 3.1 nM | 8.8 nM |  |  | 
14 | CC(C(N)=O)C(=O)NC1C(=O)N(C)c2ccccc2-c2ccccc21 (centres undefined) | 5300 nM | > 25000 nM |  |  | 
15 | CC(C(=O)NC(CO)c1ccccc1)C(=O)NC1C(=O)N(C)c2ccccc2-c2ccccc21 (centres undefined) | 22000 nM | > 25000 nM |  |  | 
16 | CC(C(=O)NCc1ccccc1)C(=O)NC1C(=O)N(C)c2ccccc2-c2ccccc21 (centres undefined) | 15 nM | 75 nM |  |  | 
17 | CC(C(=O)NCc1cc(F)cc(F)c1)C(=O)N[C@H]1C(=O)N(C)c2ccccc2-c2ccccc21 (mixture of isomers) | 620 nM | 580 nM |  |  | 
18 | C[C@H](NC(=O)[C@@H](O)c1cc(F)cc(F)c1)C(=O)N[C@@H]1C(=O)N(C)c2ccccc2-c2ccccc21 |  |  |  |  | MED (Mus musculus): 20 mg/kg
19 | CCOCCNC(=O)C(C)C(=O)NC1C(=O)N(C)c2ccccc2-c2ccccc21 (centres undefined) | 3000 nM | 3300 nM |  |  | 
20 | CC(C(=O)NCC1CC1)C(=O)NC1C(=O)N(C)c2ccccc2-c2ccccc21 (centres undefined) | 90 nM | 210 nM | 12% | 18% | 

Source: ChEMBL document CHEMBL1137506, “Novel orally active, dibenzazepinone-based gamma-secretase inhibitors” (Bioorg Med Chem Lett, 2007)
